# High-throughput results as filed in PubChem BioAssay.
# AHR act: AHR activators, primary screen, cell-based, luminescence, luciferase reporter, human; AHR-responsive luciferase reporter cells; activation, % at 5 µM; hit rate 2.5% among 320,000; AID 2796, 2010; in the data active means activation above about 47%;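 further: 0% = vehicle wells and 100% = reference agonist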
# Target sequence (P35869 whole entry, looked up): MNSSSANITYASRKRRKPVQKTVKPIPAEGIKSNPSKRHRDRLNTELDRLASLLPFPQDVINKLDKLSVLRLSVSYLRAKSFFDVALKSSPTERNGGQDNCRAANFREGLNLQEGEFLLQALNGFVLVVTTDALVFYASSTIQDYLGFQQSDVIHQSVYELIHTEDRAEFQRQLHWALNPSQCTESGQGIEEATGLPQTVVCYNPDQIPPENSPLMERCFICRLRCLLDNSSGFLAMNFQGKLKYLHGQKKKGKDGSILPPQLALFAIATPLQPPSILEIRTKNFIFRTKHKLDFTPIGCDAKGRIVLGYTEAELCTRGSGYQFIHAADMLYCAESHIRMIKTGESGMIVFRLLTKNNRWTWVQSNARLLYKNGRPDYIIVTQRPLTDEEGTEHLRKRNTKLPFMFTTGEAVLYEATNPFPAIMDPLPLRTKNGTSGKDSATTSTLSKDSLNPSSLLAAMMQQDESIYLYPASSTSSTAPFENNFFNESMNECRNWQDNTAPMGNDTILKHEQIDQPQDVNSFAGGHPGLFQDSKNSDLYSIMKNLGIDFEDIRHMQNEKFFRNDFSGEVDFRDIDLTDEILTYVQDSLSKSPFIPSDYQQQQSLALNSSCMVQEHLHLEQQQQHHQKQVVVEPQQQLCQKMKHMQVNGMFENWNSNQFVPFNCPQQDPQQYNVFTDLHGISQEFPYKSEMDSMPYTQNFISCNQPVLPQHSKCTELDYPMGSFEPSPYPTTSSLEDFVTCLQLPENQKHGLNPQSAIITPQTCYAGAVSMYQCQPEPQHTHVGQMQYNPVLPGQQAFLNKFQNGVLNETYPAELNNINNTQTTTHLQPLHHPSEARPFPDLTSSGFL
# HSF1 inh: HSF1 inhibitors in luciferase reporter cells, primary screen, cell-based, NIH3T3, luminescence. NIH3T3-HGL HSE-luciferase, MG132-induced, luminescence 8 h; stronger effect = lower value. activity change, negative = inhibition, % at 7.5 µM (by protocol). hit rate 0.77% among 300,000. AID 2098, 2009;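 active means more than half of replicate wells show activity change below -50%, luminescence cut by over half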;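 further: luciferase reports HSF-1 transcriptional activity via heat shock element; 0% = median of DMSO wells and -100% = zero luminescence signal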
# PERK inhibitor: block of dimerizer-induced PERK translation repression, primary screen, PERK inhibitor project, CHO PERK-DD cells, SEAP luminescence, HTS | Eukaryotic translation initiation factor 2-alpha kinase 3 (Homo sapiens), Q9NZJ5 | CHO PERK-DD fusion, SEAP luminescence translation reporter | inhibition, % at 5.6 µM | hit rate 0.17% among 220,000 | AID 1416, 2008;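 active means inhibition above the mean inhibition of all tested compounds plus 3 SD, set separately per screening campaign, cut at about 2.9% in these data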;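 further: PERK kinase domain activated by AP20187 dimerizer at 100 nM; 0% = DMSO with dimerizer and 100% = rapamycin at 8.4 µM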
# PolyA inhibitor: polyadenylation inhibitors in yeast reporter cells, primary screen, luminescence, S. cerevisiae; AID 1875, 2009; S. cerevisiae SKY197-pL101 polyadenylation reporter, beta-gal luminescence; efflux-impaired pdr1/pdr3 knockout yeast; score 100 = 6 SD above DMSO; hit rate 0.02% among 300,000; activity score, % at 12 µM;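 active means lowest replicate activity score at least 50, where 100 means six control SD above control mean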;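 further: yeast exposed to compound for 9 h at 30 °C; higher score means more reporter readthrough which indicates perturbed polyadenylation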
# Hsp70 act: Hsp70 transcriptional activators, primary screen, cell-based, HeLa, Hsp70 promoter luciferase, luminescence, 10 µM; HeLa Hsp70 promoter luciferase reporter; scaled: vehicle 0, proteasome-inhibitor control 100%; activation, % at 10 µM; hit rate 0.04% among 200,000;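 active means activation above the mean across all tested compounds plus 3 SD, cutoff set per campaign, cut at about 5.5% in these data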;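 further: 100% = MG132 at 30 µM as the positive control and 0% = DMSO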
# STAT3 act-1: IL-6 driven STAT3 reporter potentiators, primary screen, U3A cells, luciferase, luminescence, MLSCN library | IL-6 STAT3-luciferase reporter; 100% = signal with IL-6 EC80 alone | activation (% of control), % at 5.6 µM | hit rate 0.91% among 190,000 | AID 871, 2007;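 active means activation above the screen-wide mean of compound activation plus 3 SD, cut at about 130% in these data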;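 further: 0% = background luminescence of wells with medium and substrate only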
#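 Material: human U3A cells carrying STAT3-luciferase construct. Measured by: reporter luminescence signal. Timing: compound 1 h, then IL-6 6 h at 37 °C.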
# STAT3 act-2: STAT3 reporter potentiators, retest of hits, confirmation, U3A cells, luciferase, luminescence | shares compounds with STAT3 act-1 | IL-6 potentiation; U3A cells lack STAT1; 100 means same as IL-6 alone | potentiation (% of control), % at 5.7 µM | hit rate 64% among 1,200 | AID 1267, 2008;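 active means percent activation of the STAT3 luciferase reporter above a set limit taken from the earlier primary screen, cut at about 130% in these data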;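 further: 0% = background signal of medium plus substrate and 100% = median of IL-6 with DMSO wells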
# NFkB act STAT3ct: NF-kB reporter activators in human cells, counter-screen for STAT3 activator project; activation (% of control), % at 5.7 µM; hit rate 11% among 1,200; NF-kappaB reporter activation; shares compounds with STAT3 act-1; in the data active means activation above about 120%;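 further: reporter induced by TNF-alpha stimulation; 100% = median of stimulated DMSO wells and 0% = no signal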
# STAT1 act: STAT1 reporter activators, IFN-gamma induced, counter-screen for STAT3 activator project, cell-based, NIH 3T3, luciferase luminescence | AID 1318, 2008 | hit rate 13% among 1,200 | shares compounds with STAT3 act-1 | activation (% of control), % at 5.7 µM | NIH 3T3 STAT1-luciferase reporter;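 active means activation above the solvent-only control well mean plus 3 SD, set per screening run, cut at about 120% in these data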;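 further: 100% = IFN-gamma with DMSO median signal so 100% means no change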
# * marks the source's active call; other numbers are inactive results; · = no result given. Shown are actives, neighbours in structure and some others; about 3.6% of the full set was active somewhere.
SMILES,AHR act,HSF1 inh,PERK inhibitor,PolyA inhibitor,Hsp70 act,STAT3 act-1,STAT3 act-2,NFkB act STAT3ct,STAT1 act
COc1ccccc1/C=N/N(C(C)=O)c1nc(-c2ccc(F)cc2)cs1,56*,-1,1,-12,0,194*,185*,126*,150*
Cn1nnc2c(NCc3ccco3)nccc21,2,-7,0,-16,0,95,·,·,·
O=c1cc(O)c2ccccc2n1Cc1ccccc1F,0,-5,0,-12,0,138*,98,107,104
Cc1coc(NC(=O)CSc2nc(-c3ccc(Cl)cc3)cc(C(F)(F)F)c2C#N)n1,41,-69*,1,17,0,138*,130,105,103
COc1cc(C(=O)NNC(=O)CCOc2ccccc2)cc(OC)c1OC,-1,6,·,·,·,·,·,·,·
FC(F)(F)c1cc(Cl)c2nc(-c3ccccc3)cn2c1,74*,22,0,-8,0,158*,173*,140*,202*
O=C(C1=C(O)C(=O)N(CCN2CCOCC2)C1c1ccc([N+](=O)[O-])cc1)c1cccs1 (stereo unspecified),3,-10,·,-9,·,·,·,·,·
CCCc1ccc2oc(C(=O)N(Cc3nccn3C)C(C)C)c(C)c2c1,10,26,·,-1,·,·,·,·,·
Cc1cc(Cl)ccc1N(CC(=O)NCc1ccc2c(c1)OCO2)S(C)(=O)=O,3,-5,0,7,0,104,·,·,·
Clc1ccc(/C=C\c2nccc3c2[nH]c2ccccc23)cc1,·,25,0,-15,0,148*,145*,108,100
CCCOc1ccc(C2Nc3cccc4cccc(c34)N2)cc1,15,-7,·,-3,·,·,·,·,·
CC(=O)c1sc2nc(-c3cccs3)cc(C(F)(F)F)c2c1N,34,-14,2,1,0,162*,146*,103,96
O=C(N/N=C/c1c[nH]c2ccccc12)c1[nH]c2ccc(Br)cc2c1-c1ccccc1,·,-21,1,-8,0,150*,115,157*,107
COc1ccc(C(=O)N/N=C/c2sc(N3CCOCC3)nc2-c2ccccc2)cc1OC,5,-6,0,-3,0,85,·,·,·
Cc1nc2cc(-c3cccc(F)c3)nn2c(N2CCN(C(=O)c3ccco3)CC2)c1C,19,9,0,-17,0,137*,120,114,91
COc1cccc(C2/C(=C(\O)c3ccc4c(c3)OCCO4)C(=O)C(=O)N2CCCN2CCOCC2)c1OC (stereo unspecified),-2,-4,·,-6,·,·,·,·,·
Cc1cccc(NC(=O)c2cc([N+](=O)[O-])ccc2Cl)c1O,48*,19,1,-28,0,155*,162*,110,98
COC(=O)c1cc(S(=O)(=O)N2CCCCCC2)cn1C,2,-1,·,-7,·,·,·,·,·
Cn1c(=O)c2c(ncn2CC(O)CNc2cccc(Cl)c2)n(C)c1=O (stereo unspecified),4,11,0,11,0,75,·,·,·
Cc1ccc2nc3c(nc2c1)-c1ccccc1C3=O,37,9,1,-16,0,174*,159*,116,129*
CC(=O)Nc1cccc(N/C=C(\C=O)c2nc3ccccc3o2)c1,59*,-2,0,11,0,171*,176*,115,112
Cc1cccc(C2c3[nH]c4ccccc4c3CCN2Cc2ccc(C)s2)n1 (stereo unspecified),13,13,0,-33,0,142*,124,99,91
Cc1csc(NC(=O)c2ccccc2O)n1,15,5,1,7,0,93,·,·,·
O=C(Nc1nnc(Cc2ccccc2)s1)Nc1ccccc1F,15,8,·,0,·,·,·,·,·
Cc1cccc(C2c3[nH]c4ccccc4c3CCN2C(=O)Cc2n[nH]c(C)n2)n1 (stereo unspecified),8,-3,0,-3,0,137*,139*,100,93
SMILES,AHR act,HSF1 inh,PERK inhibitor,PolyA inhibitor,Hsp70 act,STAT3 act-1,STAT3 act-2,NFkB act STAT3ct,STAT1 act
Cn1c(SCc2ccc(F)cc2Cl)nc2ccccc2c1=O,-3,·,·,·,·,·,·,·,·
C=CCn1c(=O)c2ccccc2n2c(SCc3nc4ccccc4s3)nnc12,30,-8,-1,0,1,144*,142*,123*,135*
CCOC(=O)CN1C(=O)SC(CC(=O)Nc2nccs2)C1=O (stereo unspecified),-2,1,1,2,0,97,·,·,·
COc1ccccc1C1c2[nH]c3ccccc3c2CCN1Cc1cnc(C)s1 (stereo unspecified),·,-1,-1,9,0,146*,176*,106,95
Cc1ccc(C(=O)N2CCOCC2)c(F)c1F,5,4,1,-12,0,104,·,·,·
Cc1nc2sc(-c3ccccc3)nn2c(=O)c1Br,-2,24,0,0,0,91,·,·,·
Cc1ccc(N2C(=O)c3ccccc3C2C(=O)c2cc(C)ccc2O)cc1 (stereo unspecified),26,14,0,-15,0,101,·,·,·
OC(COc1c(F)cc(Br)cc1F)CN1CCOCC1 (stereo unspecified),1,3,·,29,·,·,·,·,·
CC1S/C(=C(\C#N)C(=O)NCc2ccco2)N(Cc2ccco2)C1=O (stereo unspecified),9,6,0,12,0,142*,130,104,95
COc1ccc(S(=O)(=O)N2CCOCC2)cc1NC(=O)CCc1cc(OC)c(OC)c(OC)c1,1,·,·,·,·,·,·,·,·
CCCCn1c(N)c(N(CCC(C)C)C(=O)COC(=O)c2ccccc2)c(=O)[nH]c1=O,12,6,1,3,0,143*,148*,96,89
Cc1ccc(C2=CC(c3cccs3)n3nnnc3N2)cc1 (stereo unspecified),42,10,1,-4,0,147*,127,109,101
